Entries after “also recorded” stand apart in the source; their conditions may differ.
What was measured:
A549 cells [1] = experiment: DAPI staining, nuclear morphology / apoptosis; type: cell-based, human; settings: A549, 1, 3.5 and 5 μM, 48 h
Summary of the method: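 A549 cells (3 × 10^4 per well) were grown 48 h, then exposed to test compound at 1, 3.5 and 5 μM for 48 h. Cells were washed in PBS, fixed in ice-cold 4% paraformaldehyde for 20 min and permeabilised with 0.25% Triton X-100. Staining was DAPI at 1 μg/mL final for 30 min, read by fluorescence microscopy. Cisplatin 17 μM was the positive control.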

A549 (lung carcinoma) = experiment: MTT assay, cytotoxicity/growth inhibition; type: cell-based, human; settings: for Cytotoxic Activity (% Growth Inhibition): A549, 20 μM concentration, MTT, 48 h, 20 µM; for IC50 / inhibition at 20 µM: Homo sapiens; for IC50: A549; for inhibition at 20 µM: A549, 48 h, read-out: Cytotoxic Activity (% Growth Inhibition), A549, 20 μM concentration, MTT, 48 h
Summary of the method: (§1)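 Cells were grown in RPMI (A549, HCT-116, PC-3) or DMEM (MCF-7) with 10% FBS at 37 °C and 5% CO2. Seeding per well was […] and PC-3 8 × 10^4 cells. […] MTT 250 μg/mL, 4 h; DMSO; A570; triplicate; mean ± SE.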

A549 cells [2] = experiment: Mitochondrial membrane potential, Rhodamine-123 staining; type: cell-based, human; settings: A549, Rh-123 dye, 1, 3.5 and 5 μM, 48 h, versus untreated cells
Summary of the method: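 A549 cells (3 × 10^4 per well) adhered 24 h at 37 °C and were treated with test compound at 1, 3.5 and 5 μM for 48 h. They were stained with 10 μM rhodamine-123 for 30 min at 37 °C and washed in PBS. Fluorescence microscopy read mitochondrial membrane potential as Rh-123 fluorescence, compared with untreated cells.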

HOP92 = experiment: In vitro cytotoxicity, expanded lung cancer panel; type: cell-based; settings: Homo sapiens, HOP-92
[3] = system: normal human embryonic kidney cells (HEK293); experiment: Selectivity index versus normal cell line; type: cell-based
HOP62 = experiment: In vitro cytotoxicity, expanded lung cancer panel; type: cell-based; settings: Homo sapiens, HOP-62
[4] = system: PC-3 (prostate carcinoma); experiment: MTT assay, cytotoxicity/growth inhibition; type: cell-based; settings: Homo sapiens; for inhibition at 20 µM: 48 h, read-out: Cytotoxic Activity (% Growth Inhibition)
Summary of the method: as §1

MCF-7 (breast carcinoma) = experiment: MTT assay, cytotoxicity/growth inhibition; type: cell-based; settings: Homo sapiens; for IC50: MCF7; for inhibition at 20 µM: MCF7, 48 h, read-out: Cytotoxic Activity (% Growth Inhibition)
Summary of the method: as §1

A549 cells [5] = experiment: Intracellular ROS, DCFDA/DCFHDA staining; type: cell-based, human; settings: A549, DCFDA dye, 48 h
Summary of the method: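 Seeded A549 cells (3 × 10^4 per well) adhered 24 h at 37 °C, then received test compound at 1, 3.5 or 5 μM for 48 h. Cells were loaded with 10 μM DCFHDA for 30 min at 37 °C and moved to PBS. Intracellular ROS was imaged by fluorescence microscopy. H2O2 (0.05%) was the positive control.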

[6] = system: HCT-116 (colon carcinoma); experiment: MTT assay, cytotoxicity/growth inhibition; type: cell-based; settings: Homo sapiens; for IC50: HCT-116; for inhibition at 20 µM: HCT-116, 48 h, read-out: Cytotoxic Activity (% Growth Inhibition)
Summary of the method: as §1

Compound: COc1ccc(CC(=O)OCC2=CCC3[C@](C)(CO)[C@H](O)CC[C@@]3(C)[C@@H]2/C=C/C2=CCOC2=O)cc1 (stereo partly drawn) [Compound 9s, ((1S,5R,6R,8aR)-6-Hydroxy-5-(hydroxymethyl)-5,8a-dimethyl-1-((E)-2-(2-oxo-2,5-dihydrofuran-3-yl)vinyl)-1,4,4a,5,6,7,8,8a-octahydronaphthalen-2-yl)methyl 2-(4-Methoxyphenyl)acetate]
- nuclear morphology / apoptosis (DAPI staining) (A549 cells [1]): nuclear morphological changes; also recorded: altered staining pattern, apoptotic bodies, and condensed chromatin; also recorded: induces apoptosis
- Cytotoxic Activity (% Growth Inhibition) (A549 (lung carcinoma)): 82.2 ± 0.78%
- potency relative to andrographolide (times / fold more potent) (A549 (lung carcinoma); A549, ratio of IC50 values): ~7
- IC50 (A549 (lung carcinoma)): 3.5 µM
- inhibition at 20 µM (A549 (lung carcinoma)): 82%
- mitochondrial membrane potential (MMP) (A549 cells [2]): disturbed mitochondrial membrane potential (MMP); also recorded: significant reduction in MMP; also recorded: disturbs mitochondrial membrane potential
- IC50 (HOP92): 38.6 µM
- selectivity index (SI) wrt HEK cell line ([3]; A549 versus HEK293): 13.9
- selectivity index (SI) wrt HEK cell line ([3]; HOP62 versus HEK293): 3.7
- selectivity index (SI) wrt HEK cell line ([3]; HOP92 versus HEK293): 1.26
- IC50 (HOP62): 13 µM
- IC50 [4]: > 20 µM
- inhibition at 20 µM [4]: 27.6 ± 0.89%
- IC50 (MCF-7 (breast carcinoma)): 14.6 µM
- inhibition at 20 µM (MCF-7 (breast carcinoma)): 54 ± 0.74%
- intracellular ROS generation (A549 cells [5]; 1 μM): increases reactive oxygen species (ROS); also recorded: significantly induced more ROS generation
- intracellular ROS levels (A549 cells [5]; 3.5 and 5 μM): ROS levels decrease
- IC50 [6]: > 20 µM
- inhibition at 20 µM [6]: 4.1 ± 0.97%

Compound: C[C@]1(CO)C2CC=C(COC(=O)Cc3ccc(Cl)c(Cl)c3)[C@@H](/C=C/C3=CCOC3=O)[C@]2(C)CC[C@H]1O (stereo partly drawn) [Compound 9v, ((1S,5R,6R,8aR)-6-Hydroxy-5-(hydroxymethyl)-5,8a-dimethyl-1-((E)-2-(2-oxo-2,5-dihydrofuran-3-yl)vinyl)-1,4,4a,5,6,7,8,8a-octahydronaphthalen-2-yl)methyl 2-(3,4-Dichlorophenyl)acetate]
- Cytotoxic Activity (% Growth Inhibition) (A549 (lung carcinoma)): 72.7 ± 0.54%
- IC50 (A549 (lung carcinoma)): 7.5 µM
- inhibition at 20 µM (A549 (lung carcinoma)): 72%
- IC50 [4]: > 20 µM
- inhibition at 20 µM [4]: 26.5 ± 0.54%
- IC50 (MCF-7 (breast carcinoma)): > 20 µM
- inhibition at 20 µM (MCF-7 (breast carcinoma)): 29 ± 0.78%
- IC50 [6]: > 20 µM
- inhibition at 20 µM [6]: 5.7 ± 6.1%

Compound: CCCCCCCC(=O)OCC1=CCC2[C@](C)(CO)[C@H](O)CC[C@@]2(C)[C@@H]1/C=C/C1=CCOC1=O (stereo partly drawn) [Compound 9w, ((1S,5R,6R,8aR)-6-Hydroxy-5-(hydroxymethyl)-5,8a-dimethyl-1-((E)-2-(2-oxo-2,5-dihydrofuran-3-yl)vinyl)-1,4,4a,5,6,7,8,8a-octahydronaphthalen-2-yl)methyl Octanoate]
- inhibition at 20 µM (A549 (lung carcinoma)): 16.8 ± 0.93%
- inhibition at 20 µM [4]: 67 ± 0.75%
- inhibition at 20 µM (MCF-7 (breast carcinoma)): 25 ± 0.36%
- inhibition at 20 µM [6]: 23.9 ± 0.58%

Compound: CCCCCCCCCC(=O)OCC1=CCC2[C@](C)(CO)[C@H](O)CC[C@@]2(C)[C@@H]1/C=C/C1=CCOC1=O (stereo partly drawn) [Compound 9x, ((1S,5R,6R,8aR)-6-Hydroxy-5-(hydroxymethyl)-5,8a-dimethyl-1-((E)-2-(2-oxo-2,5-dihydrofuran-3-yl)vinyl)-1,4,4a,5,6,7,8,8a-octahydronaphthalen-2-yl)methyl Decanoate]
- inhibition at 20 µM (A549 (lung carcinoma)): 23.2 ± 0.74%
- inhibition at 20 µM [4]: 24 ± 0.83%
- inhibition at 20 µM (MCF-7 (breast carcinoma)): 46 ± 0.84%
- inhibition at 20 µM [6]: 2.7 ± 0.51%

Compound: CCCCCCCCCCCC(=O)OCC1=CCC2[C@](C)(CO)[C@H](O)CC[C@@]2(C)[C@@H]1/C=C/C1=CCOC1=O (stereo partly drawn) [Compound 9y, ((1S,5R,6R,8aR)-6-Hydroxy-5-(hydroxymethyl)-5,8a-dimethyl-1-((E)-2-(2-oxo-2,5-dihydrofuran-3-yl)vinyl)-1,4,4a,5,6,7,8,8a-octahydronaphthalen-2-yl)methyl Dodecanoate]
- inhibition at 20 µM (A549 (lung carcinoma)): 1.6 ± 0.98%
- inhibition at 20 µM [4]: 66 ± 0.47%
- inhibition at 20 µM (MCF-7 (breast carcinoma)): 38 ± 0.18%
- inhibition at 20 µM [6]: 4.6 ± 0.44%
